Laboratory results: ChEMBL document CHEMBL5150070, “Tricyclic SpiroLactams Kill Mycobacteria In Vitro and In Vivo by Inhibiting Type II NADH Dehydrogenases” (J Med Chem, 2022)
In brackets after ≈: the same amount, converted by molar mass.

Assays:
Acinetobacter baumannii = assay: Antibiotic activity against Acinetobacter baumannii LMG-17978 assessed as reduction in bacterial cell growth by measuring resazurin reduction incubated for 6 days by fluorescence microplate based assay; assay type: functional; conditions: LMG-17978, 144 h, time 6 day
Mycobacterium marinum = assay: In vivo antimycobacterial efficacy in Mycobacterium marinum expressing Wasabi infected zebrafish larvae assessed as prolongation of survival time at 4.8 uM treated for 4 days after 1 day post infection; assay type: functional; conditions: time 4 day
[1] = tested on: Mycolicibacterium smegmatis; assay: Antibiotic activity against Mycobacterium smegmatis mc2155 assessed as reduction in bacterial cell growth by measuring resazurin reduction incubated for 6 days by fluorescence microplate based assay; assay type: functional; conditions: mc2155, 144 h, time 6 day
[2] = tested on: Mycobacterium tuberculosis; assay: Bactericidal activity against Non-replicating Mycobacterium tuberculosis ss18b-lux assessed as decrease in colony forming unit measured at 4.8 uM after 1 weeks; assay type: functional
Procedure, shortened: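 Streptomycin-dependent 18b-lux starved of streptomycin for 14 days (OD600 reset to 0.2 on days 7 and 13) to become non-replicating. Diluted to OD600 0.15 on dispensed compound and held at 37°C. On day 7, active wells plated on 7H11-OADC with 50 µg/mL streptomycin and incubated up to 8 weeks for cfu.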

Escherichia coli [3] = assay: Antibiotic activity against Escherichia coli BW25113 assessed as reduction in bacterial cell growth by measuring resazurin reduction incubated for 6 days by fluorescence microplate based assay; assay type: functional; conditions: BW25113, 144 h, time 6 day
Procedure, shortened: (§1)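 E. coli BW25113, E. coli ΔtolC and S. aureus SH1000 were cultured and tested in cation-adjusted Mueller Hinton II broth. Viability was read by adding resazurin and measuring resorufin fluorescence at Ex 530 nm / Em 590 nm.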

[4] = target: T1, Type II NADH:quinone oxidoreductase NdhA (Mycobacterium tuberculosis, UniProt P95200); assay: Inhibition of Mycobacterium smegmatis MC2 155 recombinant ndhA assessed as rate of NADH oxidation in the presence of an electron acceptor menadione; set-up: species or system Mycolicibacterium smegmatis
T1 sequence (P95200 whole entry): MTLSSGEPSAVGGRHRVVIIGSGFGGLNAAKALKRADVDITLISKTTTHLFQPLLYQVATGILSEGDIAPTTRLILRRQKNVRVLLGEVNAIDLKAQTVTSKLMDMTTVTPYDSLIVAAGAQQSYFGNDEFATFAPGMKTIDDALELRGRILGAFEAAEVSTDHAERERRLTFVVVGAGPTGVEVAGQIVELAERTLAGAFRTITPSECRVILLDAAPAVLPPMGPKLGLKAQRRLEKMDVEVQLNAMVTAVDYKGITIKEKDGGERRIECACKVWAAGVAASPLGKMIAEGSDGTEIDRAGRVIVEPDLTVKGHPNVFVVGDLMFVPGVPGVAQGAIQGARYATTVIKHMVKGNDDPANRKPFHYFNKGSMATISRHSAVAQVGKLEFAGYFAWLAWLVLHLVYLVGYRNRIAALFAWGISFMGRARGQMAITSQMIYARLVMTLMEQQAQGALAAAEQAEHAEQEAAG

Escherichia coli [5] = assay: Antibiotic activity against Escherichia coli deltatolC BW25113 deltatolC assessed as reduction in bacterial cell growth by measuring resazurin reduction incubated for 6 days by fluorescence microplate based assay; assay type: functional; conditions: 144 h, time 6 day; procedure, shortened: as §1

## CC(C)[C@H]1CO[C@]23CCN(Cc4ccc(C(F)(F)F)cc4)C[C@H]2CCC(=O)N13
Acinetobacter baumannii
  MIC: > 100 µM
Mycobacterium marinum
  Time: 3 days
[1]
  MIC: 1.3 µM (≈ 0.515 µg/mL)
[2]
  Activity: 1 log10CFU
Escherichia coli [3]
  MIC: > 100 µM
[4]
  IC50: 59 nM
Escherichia coli [5]
  MIC: 100 µM (≈ 39.6 µg/mL)
